The values below come from ChEMBL document CHEMBL1159346, “Antineoplastic agents. 488. Isolation and structure of yukonin from a yukon territory fungus” (2003).

In general, MIC refers to the lowest concentration found to suppress growth. High values mean a less susceptible organism, low ones a more susceptible organism. As a reminder, the GI50 is the concentration giving 50% growth inhibition.

Common to all, as to format: functional
In one test the test system is Cryptococcus neoformans. As to the kind of experiment: Antimicrobial activity against Cryptococcus neoformans by broth microdilution method. The gist of the method:
(§1)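 Yeast strains: Candida albicans ATCC 90028 and Cryptococcus neoformans ATCC 90112. Tested by broth microdilution following the NCCLS reference broth dilution method for yeasts. The MIC was read as the lowest compound concentration giving no visible growth (optically clear wells).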
For orientation: In broth dilution the organism is exposed to a series of concentrations in liquid medium.

The test system of another test is Candida albicans. Put plainly: Antimicrobial activity against Candida albicans by broth microdilution method. In a few lines: as §1
The subject of another test is P388. Put plainly: Cytotoxicity against mouse P388 cells.
In a further test the test system is BXPC-3. As to the kind of experiment: Cytotoxicity against human BxPC3 cells.
In another test the test system is MCF7. As to the kind of experiment: Cytotoxicity against human MCF7 cells.
The next test deals with SF-268. As to the kind of experiment: Cytotoxicity against human SF268 cells.
For a further test, the system named is NCI-H460. As to the kind of experiment: Cytotoxicity against human NCI-H460 cells.
Another test deals with KM-20L2. As to the kind of experiment: Cytotoxicity against human KM20L2 cells.
The next test has as its system DU-145. Put plainly: Cytotoxicity against human DU145 cells.

Values after ≈ are worked out from the molar mass of the structure shown. Bounds are passed on as bounds.

`C[C@@]12CCC[C@]3(C)C4=CC(=O)OCC4=C[C@@H](OC1=O)[C@@H]23`: the minimum inhibitory concentration (MIC) against Cryptococcus neoformans amounted to 16 µg/mL (≈ 58.3 µM); against Candida albicans, 64 µg/mL (≈ 233 µM). Moreover, the GI50 with P388 worked out at 0.31 µg/mL (≈ 1.13 µM); in the test with BXPC-3 it was 1.8 µg/mL (≈ 6.56 µM); in the test on MCF7 it was 0.69 µg/mL (≈ 2.52 µM); in the test with SF-268 it was 0.57 µg/mL (≈ 2.08 µM); in the test on NCI-H460, 0.48 µg/mL (≈ 1.75 µM); with KM-20L2, 0.45 µg/mL (≈ 1.64 µM). Moreover, growth in the test on DU-145 was halved (GI50) at 0.34 µg/mL (≈ 1.24 µM).
For `CO[C@H]1OC(=O)C=C2C1=C[C@H]1OC(=O)[C@@]3(C)CCC[C@@]2(C)[C@@H]13`, the MIC in the test with Cryptococcus neoformans worked out at 2 µg/mL (≈ 6.57 µM); in the test with Candida albicans it was 8 µg/mL (≈ 26.3 µM). The GI50 with P388 amounted to 4.1 µg/mL (≈ 13.5 µM); in the test with BXPC-3, 0.36 µg/mL (≈ 1.18 µM); with MCF7 it was 0.33 µg/mL (≈ 1.08 µM); with SF-268 it was 0.24 µg/mL (≈ 0.789 µM); with NCI-H460, 0.24 µg/mL (≈ 0.789 µM); with KM-20L2, 0.21 µg/mL (≈ 0.69 µM). Moreover, in the test with DU-145, it took 0.14 µg/mL (≈ 0.46 µM) to inhibit growth by half (GI50).
As for `C[C@@]12CCC[C@]3(C)C4=CC(=O)O[C@@H](O)C4=C[C@@H](OC1=O)[C@@H]23` [YUKONIN], the MIC in the test with Cryptococcus neoformans was 64 µg/mL (≈ 220 µM); against Candida albicans, greater than 64 µg/mL. The 50% growth inhibitory concentration (GI50) was greater than 10 µg/mL in the test with P388; 5.6 µg/mL (≈ 19.3 µM) in the test on BXPC-3; 4 µg/mL (≈ 13.8 µM) in the test with MCF7; 2.9 µg/mL (≈ 9.99 µM) in the test on SF-268; 4.1 µg/mL (≈ 14.1 µM) in the test with NCI-H460; 3.6 µg/mL (≈ 12.4 µM) with KM-20L2. For the same compound, the GI50 with DU-145 is 2.9 µg/mL (≈ 9.99 µM).
